{
  "source": "ChEMBL document CHEMBL3616472",
  "about": "“Design, synthesis and structure-activity relationship studies of novel phenoxyacetamide-based free fatty acid receptor 1 agonists for the treatment of type 2 diabetes” (Bioorg Med Chem, 2015)",
  "note": "Calls of active or inactive are those of the source. The calls are words filed in the database; no cut-off is given here.",
  "data": [
    {"test_system": "Mus musculus", "assay": "Hypoglycemic activity in normal ICR mouse assessed as reduction in blood glucose level at 20 to 80 mg/kg, po by OGTT method", "format": "functional, organism-based", "conditions": "not given", "outline": "(§1)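 Male ICR mice, 10 weeks old, fasted 12 h and randomised into groups (n = 6). Single oral dose in 0.5% carboxymethyl cellulose (10 mL/kg) at 20, 50 or 80 mg/kg. Oral glucose load (3 g/kg, 30% solution) given 30 min later. Tail blood sampled at −30, 0, 15, 30, 45, 60 and 120 min; mean ± SEM, two-tailed Student's t-test against vehicle.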", "values": [
      {"smiles": "Cc1cccc(OCC(=O)Nc2ccc(OCC(=O)O)c(F)c2)c1", "inhibition": "Dose-dependent effect"}
    ]},
    {"test_system": "Mus musculus", "assay": "Hypoglycemic activity in normal ICR mouse assessed as reduction in blood glucose level at 20 mg/kg, po by OGTT method", "format": "functional, organism-based", "conditions": "not given", "outline": "as §1", "values": [
      {"smiles": "Cc1cc(OCCCS(C)(=O)=O)cc(C)c1-c1cccc(COc2ccc3c(c2)OC[C@H]3CC(=O)O)c1", "inhibition": "Active"}
    ]},
    {"test_system": "not listed separately", "assay": "Lipophilicity, logD of the compound at pH 7.4 by shake flask method", "format": "physicochemical", "conditions": "buffer", "outline": "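Shake-flask method with 1-octanol and buffer at pH 7.4, shaken at 700 rpm for 24 h, then left 1 h to separate. Octanol phase diluted ×10; both phases analysed by HPLC at 254 nm in duplicate. logD taken as the octanol/buffer peak-area ratio, corrected using two calibration points per compound per solvent. Three independent experiments.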", "values": [
      {"smiles": "CC(Oc1ccccc1)C(=O)Nc1ccc(OCC(=O)O)c(F)c1", "note": "(stereo unspecified)", "logD": -0.18},
      {"smiles": "Cc1cc(OCCCS(C)(=O)=O)cc(C)c1-c1cccc(COc2ccc3c(c2)OC[C@H]3CC(=O)O)c1", "logD": 2.43},
      {"smiles": "CC(Oc1cccc(C(C)(C)C)c1)C(=O)Nc1ccc(OCC(=O)O)c(F)c1", "note": "(stereo unspecified)", "logD": 0.63},
      {"smiles": "Cc1cccc(OCC(=O)Nc2ccc(OCC(=O)O)c(F)c2)c1", "logD": -0.99},
      {"smiles": "CC(C)(C)c1cccc(OCC(=O)Nc2ccc(OCC(=O)O)c(F)c2)c1", "logD": 0.35},
      {"smiles": "Cc1ccc(C(C)C)cc1OCC(=O)Nc1ccc(OCC(=O)O)c(F)c1", "logD": 0.47},
      {"smiles": "O=C(O)COc1ccc(NC(=O)COc2ccccc2)cc1F", "logD": -1.25},
      {"smiles": "CC(C)c1cccc(OCC(=O)Nc2ccc(OCC(=O)O)c(F)c2)c1", "logD": 0.15},
      {"smiles": "CC(Oc1ccccc1F)C(=O)Nc1ccc(OCC(=O)O)c(F)c1", "note": "(stereo unspecified)", "logD": 0.07},
      {"smiles": "Cc1cc(OCCCS(C)(=O)=O)cc(C)c1-c1cccc(COc2ccc(OCC(=O)O)c(F)c2)c1", "logD": 2.31},
      {"smiles": "Cc1ccc(OC(C)C(=O)Nc2ccc(OCC(=O)O)c(F)c2)cc1C", "note": "(stereo unspecified)", "logD": 0.33}
    ]},
    {"molecular_target": "T1, Free fatty acid receptor 1 (Homo sapiens, UniProt O14842)", "T1 sequence (O14842 whole entry)": "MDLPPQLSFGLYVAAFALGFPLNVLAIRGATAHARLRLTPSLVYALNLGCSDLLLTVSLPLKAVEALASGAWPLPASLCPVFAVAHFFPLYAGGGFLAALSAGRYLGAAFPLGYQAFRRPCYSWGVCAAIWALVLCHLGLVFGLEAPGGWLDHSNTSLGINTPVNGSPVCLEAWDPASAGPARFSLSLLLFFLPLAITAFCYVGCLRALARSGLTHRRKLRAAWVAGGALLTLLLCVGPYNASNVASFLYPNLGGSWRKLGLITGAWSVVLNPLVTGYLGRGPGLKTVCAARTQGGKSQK", "assay": "Agonist activity at human FFA1 expressed in CHO cells assessed as induction of receptor activation by measuring Ca2+influx at 100 nM incubated for by FLIPR method", "format": "functional, cell-based", "conditions": "not given", "outline": "(§2)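 CHO cells stably expressing human FFA1 (NM_005303), seeded 15 K cells/well, grown 16 h at 37 °C in 5% CO2. Compounds added and Ca2+ flux read on FLIPR Tetra. Activity expressed as (A−B)/(C−B)×100, with C from 10 µM γ-linolenic acid and B from vehicle. Single-concentration data are means of three independent experiments; EC50 values are means of three determinations.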", "units": {"Activity": "%"}, "values": [
      {"smiles": "CC(Oc1ccccc1)C(=O)Nc1ccc(OCC(=O)O)c(F)c1", "note": "(stereo unspecified)", "Activity": 35.7},
      {"smiles": "CC(C)c1ccc(OCC(=O)Nc2ccc(OCC(=O)O)c(F)c2)cc1", "Activity": 11.8},
      {"smiles": "CCc1ccc(OCC(=O)Nc2ccc(OCC(=O)O)c(F)c2)cc1", "Activity": 14.6},
      {"smiles": "O=C(O)COc1ccc(NC(=O)Cc2ccccc2)cc1F", "Activity": 19.9},
      {"smiles": "COc1ccc(OCC(=O)Nc2ccc(OCC(=O)O)c(F)c2)cc1", "Activity": 5.73},
      {"smiles": "Cc1cccc(NC(=O)C(=O)Nc2ccc(OCC(=O)O)c(F)c2)c1", "Activity": 17.6},
      {"smiles": "O=C(O)COc1ccc(NC(=O)C2(C(=O)Nc3ccccc3)CC2)cc1F", "Activity": 13.6},
      {"smiles": "CC(Oc1cccc(C(C)(C)C)c1)C(=O)Nc1ccc(OCC(=O)O)c(F)c1", "note": "(stereo unspecified)", "Activity": 32.8},
      {"smiles": "O=C(O)COc1ccc(NC(=O)C(=O)Nc2cccc(Cl)c2)cc1F", "Activity": 13.3},
      {"smiles": "Cc1cccc(OCC(=O)Nc2ccc(OCC(=O)O)c(F)c2)c1", "Activity": 45.4},
      {"smiles": "CC(Oc1cccc(C(F)(F)F)c1)C(=O)Nc1ccc(OCC(=O)O)c(F)c1", "note": "(stereo unspecified)", "Activity": 12.7},
      {"smiles": "CC(C)(C)c1cccc(OCC(=O)Nc2ccc(OCC(=O)O)c(F)c2)c1", "Activity": 40.2},
      {"smiles": "O=C(O)COc1ccc(NC(=O)COc2cccc(C(F)(F)F)c2)cc1F", "Activity": 11.3},
      {"smiles": "Cc1ccc(C(C)C)cc1OCC(=O)Nc1ccc(OCC(=O)O)c(F)c1", "Activity": 14.6},
      {"smiles": "CC(C)(C)c1ccc(OCC(=O)Nc2ccc(OCC(=O)O)c(F)c2)cc1", "Activity": 7.65},
      {"smiles": "COc1ccccc1NC(=O)C(=O)Nc1ccc(OCC(=O)O)c(F)c1", "Activity": 6.78},
      {"smiles": "Cc1ccc(NC(=O)C(=O)Nc2ccc(OCC(=O)O)c(F)c2)cc1", "Activity": 11.3},
      {"smiles": "COc1cccc(OCC(=O)Nc2ccc(OCC(=O)O)c(F)c2)c1", "Activity": 31.7},
      {"smiles": "O=C(O)COc1ccc(NC(=O)COc2ccccc2)cc1F", "Activity": 29.8},
      {"smiles": "Cc1ccc(C(C)C)cc1OC(C)C(=O)Nc1ccc(OCC(=O)O)c(F)c1", "note": "(stereo unspecified)", "Activity": 19.4},
      {"smiles": "CC(C)(Oc1ccccc1)C(=O)Nc1ccc(OCC(=O)O)c(F)c1", "Activity": 3.56},
      {"smiles": "O=C(O)COc1ccc(NC(=O)C(=O)Nc2ccccc2Cl)cc1F", "Activity": 10.2},
      {"smiles": "Cc1cc(C)cc(OC(C)C(=O)Nc2ccc(OCC(=O)O)c(F)c2)c1", "note": "(stereo unspecified)", "Activity": 25.7},
      {"smiles": "O=C(O)COc1ccc(NC(=O)Nc2ccccc2)cc1F", "Activity": 8.47},
      {"smiles": "CC(C)c1cccc(OCC(=O)Nc2ccc(OCC(=O)O)c(F)c2)c1", "Activity": 43.3},
      {"smiles": "CC(Oc1ccccc1F)C(=O)Nc1ccc(OCC(=O)O)c(F)c1", "note": "(stereo unspecified)", "Activity": 35.1},
      {"smiles": "CCOc1ccc(OC(C)C(=O)Nc2ccc(OCC(=O)O)c(F)c2)cc1", "note": "(stereo unspecified)", "Activity": 3.56},
      {"smiles": "CCOc1ccccc1OC(C)C(=O)Nc1ccc(OCC(=O)O)c(F)c1", "note": "(stereo unspecified)", "Activity": 8.79},
      {"smiles": "Cc1cc(OCCCS(C)(=O)=O)cc(C)c1-c1cccc(COc2ccc(OCC(=O)O)c(F)c2)c1", "Activity": 54.9},
      {"smiles": "O=C(O)COc1ccc(NC(=O)COc2ccc(OC(F)(F)F)cc2)cc1F", "Activity": 6.45},
      {"smiles": "O=C(O)COc1ccc(NC(=O)c2ccccc2)cc1F", "Activity": 3.56},
      {"smiles": "Cc1ccc(OCC(=O)Nc2ccc(OCC(=O)O)c(F)c2)cc1", "Activity": 31.2},
      {"smiles": "Cc1ccc(C)c(OC(C)C(=O)Nc2ccc(OCC(=O)O)c(F)c2)c1", "note": "(stereo unspecified)", "Activity": 18.6},
      {"smiles": "Cc1ccccc1OCC(=O)Nc1ccc(OCC(=O)O)c(F)c1", "Activity": 20.8},
      {"smiles": "Cc1ccc(OC(C)C(=O)Nc2ccc(OCC(=O)O)c(F)c2)cc1C", "note": "(stereo unspecified)", "Activity": 36.8},
      {"smiles": "O=C(O)COc1ccc(NC(=O)C(=O)Nc2ccccc2)cc1F", "Activity": 9.78}
    ]},
    {"test_system": "Mus musculus", "assay": "Hypoglycemic activity in STZ-induced type-2 diabetic C57BL/6 mouse assessed as reduction in blood glucose level at 50 mg/kg, po by OGTT method", "format": "functional, organism-based", "conditions": "not given", "outline": "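Male C57BL/6 mice fed 45%-fat diet for 4 weeks, given STZ ip at 80 mg/kg, then fed high-fat diet for 4 more weeks. Mice with fasting glucose ≥11.1 mmol/L were used. After a 12 h fast (n = 6/group, with a normal-mouse control group), 50 mg/kg was given orally in 0.5% CMC, then 2 g/kg glucose orally 30 min later. Glucose read by test strip from −30 to 120 min; Student's t-test.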", "values": [
      {"smiles": "Cc1cccc(OCC(=O)Nc2ccc(OCC(=O)O)c(F)c2)c1", "inhibition": "Active"}
    ]},
    {"molecular_target": "T1, Free fatty acid receptor 1", "assay": "Agonist activity at human FFA1 expressed in CHO cells assessed as induction of receptor activation by measuring Ca2+influx at 300 nM incubated for by FLIPR method", "format": "functional, cell-based", "conditions": "not given", "outline": "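CHO cells stably expressing human FFA1, seeded 15 K cells/well and grown 16 h at 37 °C. Response normalised as (A−B)/(C−B)×100 between vehicle (B) and 10 µM γ-linolenic acid (C).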", "units": {"Activity": "%"}, "values": [
      {"smiles": "O=C(O)COc1ccc(NC(=O)Cc2ccccc2)cc1F", "Activity": 39.6},
      {"smiles": "Cc1cccc(NC(=O)C(=O)Nc2ccc(OCC(=O)O)c(F)c2)c1", "Activity": 36.3},
      {"smiles": "O=C(O)COc1ccc(NC(=O)C2(C(=O)Nc3ccccc3)CC2)cc1F", "Activity": 34.2},
      {"smiles": "O=C(O)COc1ccc(NC(=O)C(=O)Nc2cccc(Cl)c2)cc1F", "Activity": 33.7},
      {"smiles": "COc1ccccc1NC(=O)C(=O)Nc1ccc(OCC(=O)O)c(F)c1", "Activity": 19.9},
      {"smiles": "Cc1ccc(NC(=O)C(=O)Nc2ccc(OCC(=O)O)c(F)c2)cc1", "Activity": 29.9},
      {"smiles": "O=C(O)COc1ccc(NC(=O)COc2ccccc2)cc1F", "Activity": 58.7},
      {"smiles": "O=C(O)COc1ccc(NC(=O)C(=O)Nc2ccccc2Cl)cc1F", "Activity": 27.9},
      {"smiles": "O=C(O)COc1ccc(NC(=O)Nc2ccccc2)cc1F", "Activity": 23.7},
      {"smiles": "Cc1cc(OCCCS(C)(=O)=O)cc(C)c1-c1cccc(COc2ccc(OCC(=O)O)c(F)c2)c1", "Activity": 67.3},
      {"smiles": "O=C(O)COc1ccc(NC(=O)c2ccccc2)cc1F", "Activity": 12.8},
      {"smiles": "O=C(O)COc1ccc(NC(=O)C(=O)Nc2ccccc2)cc1F", "Activity": 26.5}
    ]},
    {"molecular_target": "T1, Free fatty acid receptor 1", "assay": "Agonist activity at human FFA1 expressed in CHO cells assessed as induction of receptor activation by measuring Ca2+influx incubated for by FLIPR method", "format": "functional, cell-based", "conditions": "not given", "outline": "as §2", "units": {"EC50": "nM"}, "values": [
      {"smiles": "CC(Oc1ccccc1)C(=O)Nc1ccc(OCC(=O)O)c(F)c1", "note": "(stereo unspecified)", "EC50": 135},
      {"smiles": "CC(Oc1cccc(C(C)(C)C)c1)C(=O)Nc1ccc(OCC(=O)O)c(F)c1", "note": "(stereo unspecified)", "EC50": 140},
      {"smiles": "Cc1cccc(OCC(=O)Nc2ccc(OCC(=O)O)c(F)c2)c1", "EC50": 108},
      {"smiles": "CC(C)(C)c1cccc(OCC(=O)Nc2ccc(OCC(=O)O)c(F)c2)c1", "EC50": 122},
      {"smiles": "COc1cccc(OCC(=O)Nc2ccc(OCC(=O)O)c(F)c2)c1", "EC50": 148},
      {"smiles": "CC(C)c1cccc(OCC(=O)Nc2ccc(OCC(=O)O)c(F)c2)c1", "EC50": 116},
      {"smiles": "CC(Oc1ccccc1F)C(=O)Nc1ccc(OCC(=O)O)c(F)c1", "note": "(stereo unspecified)", "EC50": 136},
      {"smiles": "Cc1ccc(OCC(=O)Nc2ccc(OCC(=O)O)c(F)c2)cc1", "EC50": 148},
      {"smiles": "Cc1ccc(OC(C)C(=O)Nc2ccc(OCC(=O)O)c(F)c2)cc1C", "note": "(stereo unspecified)", "EC50": 133}
    ]}
  ]
}
